Screening results: PubChem BioAssay, several laboratories
The sample as a whole holds a higher share of hits than the screen did.
UPR CHOP act = apoptotic UPR (CHOP) activation; CHO-CHOP luciferase reporter, luminescence; percent of tunicamycin response over DMSO baseline; activation, % at 10 µM; 330,000 compounds, 0.34% hits; AID 449763;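 active means at 10 µM dose, activation of 40% or more, normalized to positive control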
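Test system: CHO CHOP reporter cells. Input: 500 CHO-CHOP cells per well. Medium: F12 with 10% FBS. Technique: luciferase luminescence. Measure: percent activation relative to tunicamycin control. Dosing: 10 µM compound, 0.5% DMSO. Timing: 16-18 h cell attachment, then 6 h compound exposure, 37 °C.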
UPR XBP1 act = adaptive UPR (XBP1) activation; CHO-XBP1 luciferase reporter, IRE1-XBP1 UPR activation, luminescence; percent of tunicamycin response, DMSO as zero; activation, % at 20 µM; 330,000 compounds, 0.33% hits; AID 463104;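 active means versus positive control, 20 µM dose yields 30% or more activation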
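Material: CHO-XBP1 cells stably carrying IRE1-XBP1-driven luciferase reporter | Medium: F12 with 10% serum | Compound dosing: 20 µM single concentration, DMSO 1% | Incubation: Overnight seeding at 37 °C, 6 h compound treatment at 37 °C | Detection: Steady-Glo luminescence read | Read-out basis: % activation of reporter signal versus tunicamycin and DMSO controls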
Jurkat NFkB inh = lowers PMA/ionomycin-induced NF-kB signal in Jurkat cells. PMA/ionomycin-induced NF-kB luciferase reporter, luminescence. inhibition, % at 4 µM. 330,000 compounds, 0.53% hits; in the data active means inhibition above about 50%
CHOP inhibitor = CHOP inhibition in unfolded protein response; CHO-K1 CHOP-promoter luciferase, tunicamycin-induced, 15-18 h; inhibition, % at 10 µM; 220,000 compounds, 3.8% hits;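 active means compounds that reduced the stress-induced luciferase reporter signal by more than about 70% of percent inhibition, limit read from the data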
697 NFkB inh = lowers PMA/ionomycin-induced NF-kB signal in 697 B cells; inhibition, % at 4 µM; 697 B-cell NF-kB luciferase reporter, 16 h; 330,000 compounds, 0.33% hits; AID 435022; in the data active means inhibition above about 35%
Numbers stand for hits; i = inactive; nt = no result shown.

SMILES	UPR CHOP act	UPR XBP1 act	Jurkat NFkB inh	CHOP inhibitor	697 NFkB inh
CCCCNC(=O)CSc1nc2ccccc2n1S(=O)(=O)c1ccc(Cl)cc1	i	i	i	75	i
Cc1cc(Cl)ccc1OC(C)C(=O)Nc1ccc([N+](=O)[O-])cn1 (centres undefined)	i	i	i	74.8	i
O=C(O)CNC(=O)C12CC3CC(CC(Cl)(C3)C1)C2	i	i	i	i	i
O=c1c2c3nc4ccccc4nc3n(-c3ccc4c(c3)OCCO4)c2ncn1C1CCCC1	77	i	i	nt	i
CC(C)(C)C1CCc2onc(C(=O)Nc3cnn(Cc4ccc(F)cc4)c3)c2C1 (centres undefined)	i	i	i	86	i
Cc1cccc(C)c1OCC(O)CN1CCC(CN2C(=O)c3cccc4cccc(c34)C2=O)CC1 (centres undefined)	i	i	i	79	i
Cc1ccc(Nc2nc(N)nc(CCl)n2)cc1	i	i	i	i	i
COc1cccc(-c2nc(-c3ccc4c(c3)NC(=O)CO4)cs2)c1	i	i	i	i	i
CCC/C(=N\NC(=O)c1csc(C)c1C)c1cccs1	i	i	i	i	i
CCCCS(=O)CC(COCc1ccccc1)OC(=O)CSc1nc(C)cc(C)n1 (centres undefined)	i	i	i	i	i
Cc1ccccc1C(=O)Nc1ccccc1N1CCCCC1	i	i	i	87.9	i
Cc1ccc(-c2cc(C(F)F)nc(NCC3CCCO3)n2)cc1 (centres undefined)	i	i	i	85.7	i
CCOc1ccc(-n2cc(C(=O)Nc3cccc(C)n3)c3cc(OC)c(OC)cc3c2=O)cc1	i	i	i	nt	i
COc1ccccc1N1CCN(c2cc(N3CCCC3)nc(C)n2)CC1	i	i	i	i	i
Cc1ccc(SCCn2nc(C(=O)O)c3ccccc3c2=O)cc1	i	i	i	i	i
Cc1nn(CCCC(=O)NC(C)c2ccccc2)c(=O)c2nn(-c3ccccc3)c(C)c12 (centres undefined)	i	i	i	nt	i
Cc1ccc2c(c1)Oc1ccc([N+](=O)[O-])cc1C(=O)N2	i	i	i	i	i
O=C(Nc1ccncc1)C1COc2ccccc2O1 (centres undefined)	i	i	i	i	i
Cc1cc(C(=O)NC2CCCN(Cc3ccccc3F)C2)n[nH]1 (centres undefined)	i	i	i	nt	i
O=C(O)c1nn(-c2ccccc2-c2n[nH]c(=O)[nH]c2=O)c(=O)[nH]c1=O	i	i	i	i	i
CCN1C(=O)/C(=C\c2cccn2-c2ccc([N+](=O)[O-])cc2)N(CC)C1=S	i	i	i	74.4	i
Fc1ccc(Oc2nccc(-c3ccc(Cl)cc3)n2)cc1	i	i	i	81	i
CCc1ccc(/C=N/NC(=O)c2cc(-c3ccccc3OC)nc3ccccc23)s1	i	i	i	i	i
Brc1ccc(-c2ccc(C3Nc4cccc5cccc(c45)N3)o2)cc1	i	37.1	i	nt	i
Cc1cc(C(=O)COC(=O)c2ccc3c(c2)OCO3)c(C)n1Cc1cccs1	i	i	i	i	i
SMILES	UPR CHOP act	UPR XBP1 act	Jurkat NFkB inh	CHOP inhibitor	697 NFkB inh
CC(C)Nc1nc(Oc2cccc(Cl)c2Cl)cc(C(F)(F)F)n1	i	i	i	75	i
C/C=C/CC(C)C(O)C1C(=O)NC(CC)C(=O)N(C)CC(=O)N(C)C(CC(C)C)C(=O)NC(C(C)C)C(=O)N(C)C(CC(C)C)C(=O)NC(C)C(=O)NC(C)C(=O)N(C)C(CC(C)C)C(=O)N(C)C(CC(C)C)C(=O)N(C)C(C(C)C)C(=O)N1C (centres undefined)	nt	nt	nt	i	nt
CCCCCc1cc(=O)oc2c(C(CCN(CC)CC)c3cc(OC)c(OC)c(OC)c3)c(OC)cc(OC)c12 (centres undefined)	i	i	i	71	i
COc1cccc(-c2nc(-c3ccccc3)nc(N3CCN(C)CC3)c2C#N)c1	i	i	i	77.0	i
COc1cc2c(cc1OC)C1(CCCC1)C(N)=C2C#N	i	i	i	70	i
COc1cc(Cl)c(C)cc1NC(=O)CSc1ccc(C)cc1	i	i	i	73.8	i
CCC(=O)Nc1ccc(C(=O)OCc2ccc(Cl)c(Cl)c2)cc1	i	i	i	89	i
CSCCC(NC(=O)C12CC3CC(CC(C3)C1)C2)C(=O)OCC(=O)c1ccc(Cl)cc1 (centres undefined)	i	i	i	75	i
COc1cc(C(=O)Nc2nc(C)cc(C)n2)cc(OC)c1OC	i	i	i	i	i
CC(C)N(Cc1ccccc1)C(=O)CN1C(=O)COc2ccc(S(=O)(=O)N3CCCCCC3)cc21	i	i	i	nt	i
C=CCOc1nc2c(c(=O)n(C)c(=O)n2C)n1Cc1ccc(Cl)cc1	i	i	i	81.8	i
O=C(CN1C(=O)c2ccccc2S1(=O)=O)NCc1ccccc1Cl	i	i	i	i	i
CC(C)(C)c1ccc(S(=O)(=O)/C=C/C#N)cc1	nt	nt	nt	i	nt
CCN(c1ccc(OC)cc1)S(=O)(=O)c1ccc(-c2cc(C)no2)s1	i	i	i	nt	i
Cc1cc2oc(=O)cc(CN3CCC(C)CC3)c2cc1Cl	i	i	i	84.7	i
Cc1ccc(Nc2nc(CSc3nnc(-c4cccs4)o3)cs2)cc1	i	i	i	85.8	i
CCNC(=O)COC(=O)c1cccc(Br)c1	i	i	i	i	i
Cc1ccc(-c2cc(C(F)F)nc(NCc3cccs3)n2)cc1	i	i	i	90.7	i
CC1(c2ccc([N+](=O)[O-])c(CS(=O)(=O)c3ccccc3)c2)OCCO1	i	i	i	i	i
Cc1ccc(C(=O)NCC(=O)OCC(=O)c2cc(C)n(Cc3ccco3)c2C)cc1	i	i	i	i	i
CCc1c(O)nc(SCC(=O)Nc2ccc(OC)cc2)n(C2CCCCC2)c1=O	i	i	i	77.2	i
CCCCCc1cc(=O)oc2c(C(CCN3CCCCC3)c3ccc4c(c3)OCO4)c(OC)cc(OC)c12 (centres undefined)	i	i	i	88	i
CNc1nc2c(-c3ccc(Cl)cc3)nnn2c2ccccc12	i	i	i	nt	i
CCOc1ccc(NC(=O)CN2C(=O)S/C(=C/c3cccn3C)C2=O)cc1	i	i	i	i	i
Cc1ccc(S(=O)(=O)NNC2CC(=O)N(c3ccc(Br)cc3)C2=O)cc1 (centres undefined)	i	i	i	73	i
SMILES	UPR CHOP act	UPR XBP1 act	Jurkat NFkB inh	CHOP inhibitor	697 NFkB inh
CCC1CCCCN1C(=O)COc1c(Br)cc(Br)c2cccnc12 (centres undefined)	i	i	i	i	i
COc1cc(N/N=C(\C)c2ccc(N)cc2)nc(-c2ccccc2)n1	i	i	i	80.5	i
CC(NC(=O)C12CC3CC(CC(O)(C3)C1)C2)c1ccccc1 (centres undefined)	i	i	i	nt	i
CC(C)CN(CC(C)C)c1nnc(NC(=O)Cn2c(=O)oc3ccccc32)s1	i	i	i	79	i
C=C(C)c1cccc(C(C)(C)NC(=O)Nc2ncccn2)c1	i	i	i	i	i
COc1ccc(/C=C/C(=O)c2cc(F)ccc2OC(=O)c2ccc(OC)c(OC)c2)cc1OC	i	i	i	i	i
